Calls of active or inactive are those of the source. The calls are words filed in the database; no cut-off is given here.
Assays:
HCT-116 [1] = experiment: Induction of apoptosis in human HCT116 cell assessed as increase in caspase3 protein expression level incubated for 24 hrs by Western blot analysis; assay type: functional, cell-based
HCT-116 [2] = experiment: Induction in cell cycle arrest in human HCT116 cells assessed as inhibition in cyclin A protein expression level incubated for 24 hrs by Western blot analysis; assay type: functional, cell-based
HCT-116 [3] = experiment: Inhibition of colony formation in human HCT116 cells assessed as reduction in number of colonies incubated for 7 days by crystal violet staining based assay; assay type: functional, cell-based
Outline: (§1)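 HCT116 cells were seeded at 600 per well in RPMI 1640 with 10% FBS. After 12 h the medium was refreshed and cells were treated with 0.03, 0.06 or 0.12 µM compound in DMSO, with DMSO alone as control, for 7 days. Cells were fixed in 4% paraformaldehyde (30 min) and stained with 0.1% crystal violet (15 min, room temperature). Colonies were aggregates of >50 cells, expressed as treated/untreated ratio, from ≥3 independent experiments.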

HCT-116 [4] = experiment: Potency index, ratio of IC50 for 5-Fu to IC50 for test compound for inhibition of human HCT116 cells incubated for 48 hrs by MTT assay; assay type: functional
Outline: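 Cells were grown in RPMI 1640 with 10% heat-inactivated FBS and penicillin/streptomycin at 37℃, 5% CO2. They were seeded for exponential growth, allowed to adhere 24 h, then exposed 48 h to 0.3, 1, 3 and 10 µM or DMSO. MTT was added (final 2 mg/mL) for 4 h, formazan was dissolved in DMSO, and OD was read at 492 nm. Potency and selectivity indices are ratios of these IC50 values, with L02 normal liver cells as reference for selectivity.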

HCT-116 [5] = experiment: Induction of cell cycle arrest in human HCT116 cells assessed as accumulation at G1 phase at 0.30 uM incubated for 24 hrs by propidium iodide-staining based flow cytometric analysis (reference value: 64.90%); assay type: functional
HCT-116 [6] = experiment: Induction of apoptosis in human HCT116 cell assessed as inhibition of MDM2 protein expression at > 0.1 uM incubated for 24 hrs by Western blot analysis; assay type: functional, cell-based
HCT-116 [7] = experiment: Induction of cell cycle arrest in human HCT116 cells assessed as increase in accumulation at G2/M phase incubated for 24 hrs by propidium iodide-staining based flow cytometric analysis; assay type: functional
HCT-116 [8] = experiment: Induction of apoptosis in human HCT116 cell assessed as live cells at 1 uM incubated for 24 hrs by annexin V/PI staining based flow cytometric analysis (reference value: 80.4%); assay type: functional
HCT-116 [9] = experiment: Induction in cell cycle arrest in human HCT116 cells assessed as inhibition in cyclin A protein expression level at 3 uM incubated for 24 hrs by Western blot analysis; assay type: functional, cell-based
HCT-116 [10] = experiment: Induction of apoptotic morphological change in human HCT116 cells assessed as formation of volume swelling at 0.03 to 1 uM incubated for 24 hrs by haematoxylin-eosin staining based microscopic method; assay type: functional, cell-based
Outline: (§2)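 HCT116 cells were plated in 6-well plates and held 24 h at 37℃. The medium was then replaced with medium containing 0.03, 0.1, 0.3 or 1.0 µM compound for 24 h. Cells were given conventional haematoxylin-eosin staining, and morphology was imaged under an optical microscope.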

HCT-116 [11] = experiment: Induction of apoptosis in human HCT116 cell assessed as increase in Bax protein expression level at 3 uM incubated for 24 hrs by Western blot analysis; assay type: functional, cell-based
HCT-116 [12] = experiment: Induction of cell cycle arrest in human HCT116 cells assessed as accumulation at G1 phase at 0.10 uM incubated for 24 hrs by propidium iodide-staining based flow cytometric analysis (reference value: 64.90%); assay type: functional
HCT-116 [13] = experiment: Induction of cell cycle arrest in human HCT116 cells assessed as accumulation at G2/M phase at 0.30 uM incubated for 24 hrs by propidium iodide-staining based flow cytometric analysis (reference value: 11.90%); assay type: functional
HCT-116 [14] = experiment: Induction of cell cycle arrest in human HCT116 cells assessed as accumulation at G1 phase at 0.03 uM incubated for 24 hrs by propidium iodide-staining based flow cytometric analysis (reference value: 64.90%); assay type: functional
HCT-116 [15] = experiment: Induction of apoptosis in human HCT116 cell assessed as late apoptotic cells at 0.1 uM incubated for 24 hrs by annexin V/PI staining based flow cytometric analysis (reference value: 8.04%); assay type: functional
HCT-116 [16] = experiment: Induction of apoptosis in human HCT116 cell assessed as upregulation of p53 protein expression level at 0.03 to 3 uM incubated for 24 hrs by Western blot analysis; assay type: functional, cell-based
HCT-116 [17] = experiment: Induction of apoptosis in human HCT116 cell assessed as necrotic cells at 1 uM incubated for 24 hrs by annexin V/PI staining based flow cytometric analysis (reference value: 5.62%); assay type: functional
HCT-116 [18] = experiment: Induction of apoptosis in human HCT116 cell assessed as increase in Bax protein expression level at => 0.10 uM incubated for 24 hrs by Western blot analysis; assay type: functional, cell-based
HCT-116 [19] = experiment: Inhibition of colony formation in human HCT116 cells assessed as reduction in size of colonies incubated for 7 days by crystal violet staining based assay; assay type: functional, cell-based; outline: as §1
HCT-116 [20] = experiment: Induction of cell cycle arrest in human HCT116 cells assessed as accumulation at G1 phase at 1 uM incubated for 24 hrs by propidium iodide-staining based flow cytometric analysis (reference value: 64.90%); assay type: functional
HCT-116 [21] = experiment: Antitumor activity against human HCT116 cells xenografted in athymic nu/nu mouse assessed as tumour growth inhibition at 25 mg/kg, ip administered once per day for 20 days and measured on day 21 by caliper method relative to control; assay type: functional; settings: HCT-116, ip, read-out: TGI
Outline: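 Xenografts made by subcutaneous inoculation of HCT116 cells into nude mice. Six animals per group. Groups were vehicle control, oridonin 25 mg/kg, test compound 25 mg/kg and paclitaxel 25 mg/kg. Tumour size and body weight recorded every two days. At the end the mice were sacrificed and tumours excised and weighed. Growth inhibition rate calculated against the control group.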

HCT-116 [22] = experiment: Induction of apoptotic morphological change in human HCT116 cells assessed as membrane shrinkage at 0.03 to 1 uM incubated for 24 hrs by haematoxylin-eosin staining based microscopic method; assay type: functional, cell-based; outline: as §2
HCT-116 [23] = experiment: Induction of apoptosis in human HCT116 cell assessed as necrotic cells at 0.1 uM incubated for 24 hrs by annexin V/PI staining based flow cytometric analysis (reference value: 5.62%); assay type: functional
HCT-116 [24] = experiment: Induction of cell cycle arrest in human HCT116 cells assessed as accumulation at S phase at 0.10 uM incubated for 24 hrs by propidium iodide-staining based flow cytometric analysis (reference value: 23.30%); assay type: functional
HCT-116 [25] = experiment: Induction of apoptosis in human HCT116 cell assessed as necrotic cells at 0.03 uM incubated for 24 hrs by annexin V/PI staining based flow cytometric analysis (reference value: 5.62%); assay type: functional
HCT-116 [26] = experiment: Induction of apoptosis in human HCT116 cell assessed as decrease in Bcl2 protein expression level incubated for 24 hrs by Western blot analysis; assay type: functional, cell-based
HCT-116 [27] = experiment: Induction of apoptotic morphological change in human HCT116 cells assessed as formation of condensed nuclei at 0.03 to 1 uM incubated for 24 hrs by haematoxylin-eosin staining based microscopic method; assay type: functional, cell-based
Outline: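 HCT116 at 5×10^6 per well incubated 24 h at 37℃. Medium then replaced with medium containing 0.03, 0.1, 0.3 or 1.0 µM. After 24 h, cells stained by conventional haematoxylin-eosin and imaged by light microscopy to score apoptotic morphology.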

Structure (SMILES): C=C1C(=O)[C@]23[C@H](OC(=O)c4cc5ccc(OC)cc5[nH]4)[C@H]1CC[C@H]2[C@@]12CO[C@]3(O)[C@@H](O)[C@@H]1C(C)(C)CC[C@@H]2O
- Activity (HCT-116 [1]): Dose-dependent effect
- inhibition (HCT-116 [2]): Dose-dependent effect
- inhibition (HCT-116 [3]): Dose-dependent effect
- Ratio IC50 (HCT-116 [4]): 155
- Activity (HCT-116 [5]): 39.7%
- Activity (HCT-116 [6]): Active
- Activity (HCT-116 [7]): Dose-dependent effect
- Activity (HCT-116 [8]): 30.6%
- inhibition (HCT-116 [9]): Active
- Activity (HCT-116 [10]): Active
- Activity (HCT-116 [11]): Active
- Activity (HCT-116 [12]): 46.34%
- Activity (HCT-116 [13]): 33.51%
- Activity (HCT-116 [14]): 52.73%
- Activity (HCT-116 [15]): 11.3%
- Activity (HCT-116 [16]): Active
- Activity (HCT-116 [17]): 2.95%
- Activity (HCT-116 [18]): Active
- inhibition (HCT-116 [19]): Dose-dependent effect
- Activity (HCT-116 [20]): 30.66%
- inhibition in vivo at 25 mg/kg (HCT-116 [21]): 85.8%
- Activity (HCT-116 [22]): Active
- Activity (HCT-116 [23]): 2.27%
- Activity (HCT-116 [24]): 24.18%
- Activity (HCT-116 [25]): 1.41%
- Activity (HCT-116 [26]): Dose-dependent effect
- Activity (HCT-116 [27]): Active
